# Experimental data published in ChEMBL document CHEMBL5550188, “Detection of a Mitochondrial Fragmentation and Integrated Stress Response Using the Cell Painting Assay” (2024).
# Calls of active or inactive are those of the source. No cut-off for these calls is given here.
# Key:
# U2OS [1] = assay: Induction of integrated stress response in human U2OS cells assessed as increase ATF4 level at 50 uM incubated for 24 hrs by Western blot analysis; assay type: functional, cell-based
# How it was run: (§1)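 U-2OS grown to 80% confluence in 6-well plates were treated 24 h at 37 °C versus DMSO. ATF4 was detected by immunoblotting, with vinculin as reference protein.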
# U2OS [2] = assay: Induction of oxidative stress in human U2OS cells assessed as increase in mitochondrial superoxide level at 2 uM incubated for 1 hr by MitoSox Red staining based analysis; assay type: functional, cell-based
# How it was run: (§2)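 U-2OS at 15,000/well were preloaded 30 min with 5 μM MitoSOX Red plus Hoechst in plain DMEM. They were then treated 60 min in complete DMEM, fixed in 0.5% paraformaldehyde, and imaged at 10×. Integrated MitoSOX intensity per cell was normalized to DMSO (0%) and 10 μM CDNB (100%). Mean ± SD, n = 3.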
# U2OS [3] = assay: Induction of integrated stress response in human U2OS cells assessed as increase ATF4 mRNA level at 2 uM incubated for 24 hrs by RT-qPCR analysis; assay type: functional, cell-based
# How it was run: (§3)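 U-2OS at 1 × 10⁵/well in 6-well plates were grown 24 h to ~80% confluence, then treated 24 h versus DMSO. Total RNA (DNase-treated) was reverse-transcribed and ATF4 measured by SYBR Green qPCR. Expression was calculated by ΔΔCt against GAPDH, with DMSO set to 100%. Mean ± SD, n = 3.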
# U2OS [4] = assay: Effect on oxidative phosphorylation in human U2OS cells at 2 uM incubated for 24 hrs by pathway over-representation analysis; assay type: functional, cell-based
# How it was run: (§4)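 U-2OS seeded at 1 × 10⁶ cells in T75 flasks, treated next day for 24 h at 37 °C versus DMSO. Cells were lysed by freeze–thaw, reduced with TCEP at 55 °C, alkylated with iodoacetamide, acetone-precipitated and trypsin-digested. Peptides were TMT-labelled, split into 10 fractions by high-pH C18, then run on nanoHPLC-MS/MS (orbitrap). Biological triplicates, with pathway over-representation analysis.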
# U2OS [5] = assay: Effect on mitochondrial respiration in human U2OS cells assessed as suppression of OCR level at 2 to 10 uM of acute treatment by Seahorse analysis; assay type: functional, cell-based; details: dose 2-10 µM
# How it was run: (§5)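 Seahorse XFp Mito Stress Test on U-2OS, 2 × 10⁵ cells per well, seeded overnight. Assay medium was pH 7.4 DMEM with 2 mM GlutaMAX, 1 mM pyruvate and 25 mM glucose. For acute runs, compound was injected after 5 baseline reads, then 10 reads. Otherwise cells were pretreated 24 h. Then oligomycin A, FCCP and rotenone/antimycin A were added. OCR/ECAR were background-subtracted and normalized to the last baseline (100%). Mean ± SD, n = 3.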
# U2OS [6] = assay: Effect on mitochondrial respiration in human U2OS cells assessed as suppression of OCR level measured after 24 hrs by Seahorse analysis; assay type: functional, cell-based; how it was run: as §5
# U2OS [7] = assay: Inhibition of cell confluence in human U2OS cells at 2 uM measured after 48 hrs by PI/caspase-3/7 Green dye based analysis; assay type: functional
# How it was run: (§6)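 U-2OS at 5000/well were incubated overnight, then given medium with compound or DMSO plus propidium iodide and CellEvent Caspase-3/7 Green. Cells were imaged hourly for 48 h by live-cell imaging. Phase confluence gave growth; red and green object confluence gave PI-positive cells and caspase-3/7 activity.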
# U2OS [8] = assay: Inhibition of cell confluence in human U2OS cells at 10 uM measured after 48 hrs by PI/caspase-3/7 Green dye based analysis; assay type: functional; how it was run: as §6
# U2OS [9] = assay: Induction of mitochondrial fragmentation in human U2OS cells assessed as puncta-like staining at 2 uM incubated for 20 hrs by Mito Tracker Deep Red dye based CPA assay; assay type: functional, cell-based
# How it was run: (§7)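 Cell Painting: U-2OS were seeded at 1600 cells/well, then dosed 4 h later for 20 h at 37 °C against a matched-% DMSO control. Live cells were stained 30 min with 100 nM MitoTracker Deep Red, then fixed in 3.7% formaldehyde and permeabilized with 0.1% Triton X-100. They were co-stained with phalloidin, concanavalin A, Hoechst, WGA and SYTO 14. Imaging was high-content, run as triplicate plates; features are Z-scores versus DMSO median/MAD.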
# HEK-293T [10] = assay: Upregulation of HIF1 level in HEK293T cells transfected with HIF1/luc at 2 uM incubated for 24 hrs by Renilla luciferase base assay; assay type: functional, cell-based; details: Homo sapiens
# How it was run: (§8)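 HEK293T were co-transfected (Lipofectamine 2000) with a PGK1-HRE-driven destabilized firefly luciferase reporter and constitutive TK-Renilla. Cells were seeded at 2.5 × 10⁴/well, then treated 24 h the next day, with 100 μM CoCl₂ and 10 μM ML228 as controls. Dual-Glo readout: firefly was normalized to Renilla and expressed as fold induction over DMSO.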
# U2OS [11] = assay: Effect on mitochondrial membrane potential in human U2OS cells at 2 uM incubated for 24 hrs by TRME staining based analysis; assay type: functional, cell-based
# How it was run: (§9)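 U-2OS (5 × 10³/well) were treated 24 h, then given 20 μM FCCP or 0.5% DMSO controls for 10 min. Cells were stained 30 min at 37 °C with 1 μM TMRE plus Hoechst-33342 in complete DMEM, washed, and imaged live in 0.2% BSA/PBS at 10× (TMRE ex/em 549/575 nm).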
# U2OS [12] = assay: Effect on glycolysis in human U2OS cells assessed as increase in ECAR level at 2 to 10 uM of acute treatment by Seahorse analysis; assay type: functional, cell-based; details: dose 2-10 µM; how it was run: as §5
# U2OS [13] = assay: Induction of integrated stress response in human U2OS cells assessed as increase ATF4 level at 2 uM incubated for 24 hrs by Western blot analysis; assay type: functional, cell-based; how it was run: as §1
# U2OS [14] = assay: Effect on mitochondrial respiration in human U2OS cells assessed as suppression of OCR level at 10 uM measured after 24 hrs by Seahorse analysis relative to control; assay type: functional; how it was run: as §5
# U2OS [15] = assay: Effect on HIF1 signaling in human U2OS cells at 2 uM incubated for 24 hrs by pathway over-representation analysis; assay type: functional, cell-based; how it was run: as §4
# U2OS [16] = assay: Effect on mitochondrial dysfunction in human U2OS cells at 2 uM incubated for 24 hrs by pathway over-representation analysis; assay type: functional, cell-based; how it was run: as §4
# U2OS [17] = assay: Induction of mitochondrial network fragmentation in human U2OS cells at 2 uM incubated for 24 hrs by CellLight Mitochondria-GFP assay; assay type: functional, cell-based
# How it was run: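 U-2OS were transduced with CellLight Mitochondria-GFP BacMam 2.0 one day before treatment. 3000 cells/well were seeded in chamber slides. After compound addition, live cells were imaged by confocal microscopy (488/555 nm) continuously over 24 h at 37 °C, 5% CO₂.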
# U2OS [18] = assay: Effect on glycolysis in human U2OS cells assessed as increase in ECAR level at highest concentration measured after 24 hrs by Seahorse analysis; assay type: functional, cell-based; how it was run: as §5
# U2OS [19] = assay: Induction of integrated stress response in human U2OS cells assessed as increase ATF4 mRNA level at 30 uM incubated for 24 hrs by RT-qPCR analysis; assay type: functional, cell-based; how it was run: as §3
# U2OS [20] = assay: Effect on mitochondrial dysfunction in human U2OS cells at 30 uM incubated for 24 hrs by pathway over-representation analysis; assay type: functional, cell-based; how it was run: as §4
# U2OS [21] = assay: Effect on mitochondrial respiration in human U2OS cells assessed as suppression of OCR level at 10 to 30 uM of acute treatment by Seahorse analysis; assay type: functional, cell-based; details: dose 10-30 µM; how it was run: as §5
# U2OS [22] = assay: Effect on HIF1 signaling in human U2OS cells at 30 uM incubated for 24 hrs by pathway over-representation analysis; assay type: functional, cell-based; how it was run: as §4
# U2OS [23] = assay: Effect on mitochondrial respiration in human U2OS cells assessed as suppression of OCR level at 10 to 30 uM measured after 24 hrs by Seahorse analysis; assay type: functional, cell-based; details: dose 10-30 µM; how it was run: as §5
# U2OS [24] = assay: Effect on glycolysis in human U2OS cells assessed as increase in ECAR level at 10 to 30 uM of acute treatment by Seahorse analysis; assay type: functional, cell-based; details: dose 10-30 µM; how it was run: as §5
# U2OS [25] = assay: Effect on mitochondrial membrane potential in human U2OS cells at 30 uM incubated for 24 hrs by TRME staining based analysis; assay type: functional, cell-based; how it was run: as §9
# U2OS [26] = assay: Inhibition of cell confluence in human U2OS cells at 10 to 50 uM measured after 48 hrs by PI/caspase-3/7 Green dye based analysis; assay type: functional; details: dose 10-50 µM; how it was run: as §6
# U2OS [27] = assay: Induction of oxidative stress in human U2OS cells assessed as increase in mitochondrial superoxide level at 30 uM incubated for 1 hr by MitoSox Red staining based analysis; assay type: functional, cell-based; how it was run: as §2
# U2OS [28] = assay: Induction of mitochondrial fragmentation in human U2OS cells assessed as puncta-like staining at 30 uM incubated for 20 hrs by Mito Tracker Deep Red dye based CPA assay; assay type: functional, cell-based; how it was run: as §7
# HEK-293T [29] = assay: Upregulation of HIF1 level in HEK293T cells transfected with HIF1/luc at 30 uM incubated for 24 hrs by Renilla luciferase base assay; assay type: functional, cell-based; details: Homo sapiens; how it was run: as §8
# U2OS [30] = assay: Induction of integrated stress response in human U2OS cells assessed as increase ATF4 level at 30 uM incubated for 24 hrs by Western blot analysis; assay type: functional, cell-based; how it was run: as §1
# U2OS [31] = assay: Effect on oxidative phosphorylation in human U2OS cells at 30 uM incubated for 24 hrs by pathway over-representation analysis; assay type: functional, cell-based; how it was run: as §4
structure (smiles),measurement,setting,value
CC(=O)N(O)CCCCCNC(=O)CCC(=O)N(O)CCCCCNC(=O)CCC(=O)N(O)CCCCCN,Activity,U2OS [1],inactive
CCOC(=O)CCNc1cc(N2CCc3ccccc3CC2)nc(-c2ccccn2)n1,Activity,U2OS [2],Active
same,Activity,U2OS [3],Active
same,Activity,U2OS [4],Active
same,Activity,U2OS [5],inactive
same,Activity,U2OS [6],Dose-Dependent Effect
same,inhibition,U2OS [7],inactive
same,inhibition,U2OS [8],Active
same,Activity,U2OS [9],Active
same,Activity,HEK-293T [10],Active
same,Activity,U2OS [11],inactive
same,Activity,U2OS [12],inactive
same,Activity,U2OS [13],Active
same,Activity,U2OS [14],~100%
same,Activity,U2OS [15],inactive
same,Activity,U2OS [16],Active
same,Activity,U2OS [17],Active
same,Activity,U2OS [18],Active
Cc1cccc(-c2[nH]c(C(C)(C)C)nc2-c2ccc3nccnc3c2)n1,Activity,U2OS [19],Active
same,Activity,U2OS [20],Active
same,Activity,U2OS [21],inactive
same,Activity,U2OS [22],inactive
same,Activity,U2OS [23],Active
same,Activity,U2OS [24],inactive
same,Activity,U2OS [25],inactive
same,inhibition,U2OS [26],inactive
same,Activity,U2OS [27],Active
same,Activity,U2OS [28],Active
same,Activity,HEK-293T [29],Active
same,Activity,U2OS [30],Active
same,Activity,U2OS [18],Active
same,Activity,U2OS [31],Active
